Source: PubChem BioAssay (several laboratories)
The list is not random: actives were taken first. Their share in the collection is about 2.3%.
TbHK1 inh: Trypanosoma brucei hexokinase 1 inhibitors, primary screen, biochemical, G6PDH-coupled NADH absorbance, MLSCN library. recombinant TbHK1, G6PDH-coupled NADH A340. inhibition, % at 10 µM. hexokinase 1 [Trypanosoma brucei]. 220,000 tested, 0.11% active;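 active = inhibition of 50% or more in the single-dose primary screen; inactive = inhibition below 50%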
m-calpain inh: inhibitors of pig calpain II, primary screen, biochemical, fluorogenic peptide substrate, 1536-well; AID 1236, 2008; purified calpain II, 30 min; 220,000 tested, 0.37% active; inhibition, % at 16 µM;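 active = inhibition above about 50%, limit read from the data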
NPY Y2 blocker: NPY-Y2 receptor antagonists, primary screen, cell-based; NPY-Y2 expressing cells, antagonist mode; inhibition, % at 2.7 µM; 140,000 tested, 0.99% active; in the data active = inhibition above about 17%;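 note: 0% = vehicle with agonist challenge and 100% = reference antagonist with challenge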
Target sequence (P49146 whole entry, looked up): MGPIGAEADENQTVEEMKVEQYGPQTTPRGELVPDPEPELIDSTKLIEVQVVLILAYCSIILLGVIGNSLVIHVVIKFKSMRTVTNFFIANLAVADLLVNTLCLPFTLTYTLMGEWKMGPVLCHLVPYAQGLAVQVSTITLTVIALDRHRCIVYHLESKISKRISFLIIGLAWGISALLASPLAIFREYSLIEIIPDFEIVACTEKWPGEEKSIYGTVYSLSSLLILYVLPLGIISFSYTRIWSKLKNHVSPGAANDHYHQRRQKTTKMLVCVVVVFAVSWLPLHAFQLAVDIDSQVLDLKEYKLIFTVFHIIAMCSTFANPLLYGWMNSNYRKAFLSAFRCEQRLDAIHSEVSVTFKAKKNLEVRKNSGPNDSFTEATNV
NPY1 pot ag: NPY-Y1 receptor potentiators or agonists, primary screen, cell-based; Neuropeptide Y receptor type 1 (Homo sapiens), P25929; activation, % at 3.6 µM; AID 1304, 2008; 220,000 tested, 0.37% active; NPY-Y1 expressing cells, potentiator/agonist activation; in the data active = activation above about 33%, passing the limit was not always enough;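 note: cells stimulated with NPY at EC10 then isoproterenol at EC100; 0% = low agonist plus stimulus and 100% = saturating agonist plus stimulus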
NPY2 pot ag: NPY-Y2 potentiators or agonists, primary screen, cell-based. cells expressing NPY-Y2, potentiator/agonist read-out. AID 1359, 2008. activation, % at 3.6 µM. 220,000 tested, 0.45% active; in the data active = activation above about 27%;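 note: cells stimulated with NPY near EC25 plus isoproterenol at EC100; 0% = vehicle plus submaximal agonist and 100% = vehicle plus saturating agonist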
NPY Y1 blocker: NPY-Y1 receptor antagonists, primary screen, cell-based; Neuropeptide Y receptor type 1 (Homo sapiens), P25929; HEK293-CNG Y1 cells, membrane potential fluorescence; NPY at EC95, then isoproterenol; inhibition, % at 3.6 µM; 200,000 tested, 1% active; AID 1040, 2008;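 active = inhibition above the campaign mean inhibition of all tested compounds plus 3 SD, cut at about 20% in these data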;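 note: 0% = DMSO wells given NPY plus isoproterenol and 100% = isoproterenol alone without NPY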
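Material: HEK293 Y1/CNG channel cell line; also added: NPY (25 nM), isoproterenol (1 µM), Ro 20-1724 (25 µM); doses: one concentration, 3.6 µM, in 0.4% DMSO; schedule: compound incubation 1 h at room temperature, readout 45 min post-stimulation; technique: membrane potential fluorescence; measure: fluorescence ratio normalized to % inhibition between controls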
* hit, by the source's call; i = inactive; x = not tested or not shown.

SMILES	TbHK1 inh	m-calpain inh	NPY Y2 blocker	NPY1 pot ag	NPY2 pot ag	NPY Y1 blocker
CCC(C)NS(=O)(=O)c1ccc(NC(=O)C(Sc2ccccc2)c2ccccc2)cc1 (configuration not stated)	5	17	-4	26	11	-2
O=C(O)c1cccc(N2C(=O)/C(=C/c3ccc(SCc4ccc(Cl)cc4)o3)SC2=S)c1	22	69*	x	13	16	3
Cc1ccc(Cn2ncc3c(N4CCN(c5ccccc5C)CC4)ncnc32)cc1	8	22	12	-20	-14	27*
O=C(O)c1cccc(N/N=C/C2=C(Cl)c3cc(Cl)ccc3SC2)c1	8	58*	x	-12	-1	7
O=C1C2C3c4ccccc4C(c4ccccc43)C2c2nc3ccccc3n21 (configuration not stated)	0	24	11	-18	-11	24*
N#Cc1c(NC(=O)CSc2nnc(-c3ccco3)n2-c2ccccc2)sc2c1CCC2	6	-52	1	111*	43*	-4
CC(=O)c1cccc(NC(=O)c2nc(-c3ccccc3)oc2C)c1	2	-27	x	-5	-1	17
CCOc1cccc(C(=O)Nc2ccccc2N2CCN(C(=O)C(C)C)CC2)c1	-12	23	21*	-9	-10	21*
CC1CCC(NC(=O)CN2C(=O)C3CCCN3c3ncc(Cl)cc32)CC1 (configuration not stated)	-4	-322	6	-18	-11	29*
Cc1ccc(NC(=S)NC(C)CCc2ccccc2)cc1C (configuration not stated)	-1	64*	3	-8	-16	7
OC(CNCCNc1ncccc1C(F)(F)F)COc1ccc(F)cc1 (configuration not stated)	11	-5	x	86*	61*	x
Cc1ccc(S(=O)(=O)NCC(=O)OCC(=O)c2c(N)n(C)c(=O)n(C)c2=O)cc1	-1	-5	1	15	14	6
COc1cc(CN2CCc3ccccc3C2)ccc1O	-7	-15	x	-1	-7	x
Cc1ccc(S(=O)(=O)Nc2ccc3c4c(cccc24)CC3)c(C)c1	1	x	6	-8	-4	3
O=C(CNC1CCCCCC1)Nc1ccc(N2CCCC2)cc1	-2	16	6	17	-10	-5
COc1ccc2c(c1)c(=O)c(Br)c(C)n2Cc1ccccc1	4	1	25*	-10	-7	2
CC(C(=O)Nc1ccccc1Oc1ccccc1)c1ccccc1 (configuration not stated)	0	52*	1	8	-1	2
CC(C)(C)N(NC(=O)c1ccccc1)C(=O)c1ccc(C(=O)N(NC(=O)c2ccccc2)C(C)(C)C)cc1	17	7	2	-7	8	4
S=c1nc(-c2ccccc2)n(Cc2ccco2)c2c1CCCC2	-49	-4	16	-13	3	29*
O=C(CNCc1cccc2ccccc12)Nc1ccccc1[N+](=O)[O-]	-2	24	x	-5	-7	14
CCN1CCN(C(c2cccs2)C(C)NS(=O)(=O)c2ccc(C)cc2)CC1 (configuration not stated)	4	26	x	-20	0	-2
O=C(NCCc1ccccc1)C1CCCN(S(=O)(=O)c2cnc[nH]2)C1 (configuration not stated)	0	-2	0	-16	73*	1
O/N=C/c1cc(Br)ccc1OCc1ccc(F)cc1	7	x	18*	-15	-2	16
O=C(Nc1ccc(S(=O)(=O)Nc2ccc(Cl)cc2)cc1)C1CCCO1 (configuration not stated)	3	34	-2	7	13	-13
Cc1ccc(NC(=O)CCC(=O)c2cccs2)c(O)c1	-7	9	x	8	0	x
SMILES	TbHK1 inh	m-calpain inh	NPY Y2 blocker	NPY1 pot ag	NPY2 pot ag	NPY Y1 blocker
OCCNC(=S)c1ccccc1	-11	-11	x	-1	-13	x
CCC(C)NC(=O)NCc1ccccc1F (configuration not stated)	-3	-18	x	-8	-5	5
COCCNC(=O)c1onc(CSc2cc(C)ccc2C)c1C(=O)O	3	20	10	-6	-23	7
CCn1c(COc2ccc(Cl)cc2)nnc1SC1CCc2ccccc2C1=O (configuration not stated)	5	52*	6	-5	1	4
O=C(Nc1ccc(OC(=O)c2ccccc2)c(-c2nc3ccccc3s2)c1)c1ccccc1	-6	64*	3	-13	-2	3
COc1cccc(-n2sc3c(c2=S)-c2cc(OC)ccc2NC3(C)C)c1	-17	41	-3	49*	39*	-5
Cc1cc(OCC(F)(F)C(F)(F)C(F)(F)C(F)(F)C(F)(F)C(F)F)nc(N)n1	-3	-33	5	62*	38*	0
Cc1ccc(C2CC(c3cccs3)=NN2C(=O)c2ccco2)o1 (configuration not stated)	-14	51*	x	-9	-7	9
Nc1ncncc1-c1ccc2ccccc2c1	-11	10	x	-21	-10	x
Cc1ccc2nc(-c3ccccn3)c(Nc3ccccc3C)n2c1	8	17	x	46*	36*	7
CC1(C)Cc2cccc(OCC(O)CNCc3ccccn3)c2O1 (configuration not stated)	5	9	5	80*	66*	-6
c1ccc(Oc2cc(-c3ccccc3)nc(-c3ccccc3)n2)cc1	22	17	3	3	-2	-5
Cc1ccccc1C(=O)OCc1cnc(Cl)s1	-9	25	x	-11	-3	2
Nc1ccc(O)c2c1C(=O)c1ccccc1C2=O	18	-14	-6	54*	57*	-10
Cc1ccc(NC(=S)N/N=C/c2ccc(Cl)c([N+](=O)[O-])c2)cc1	-2	-7	1	4	-16	1
Cc1noc(C)c1COC(=O)/C=C/c1ccccc1Cl	6	33	x	-7	-9	4
Fc1ccc(/C=N/n2cnn(Cc3ccccc3Cl)c2=S)cc1	-3	-2	x	-4	1	8
CCc1ccc(NC(=O)c2cc(C)on2)cc1	5	0	0	1	-5	-2
COC(=O)c1c(NC(=O)COC(=O)Cn2cnc3ccccc32)sc2c1CCCC2	-3	-18	4	16	-10	2
CC(=O)n1nc(-c2ccccc2)nc1NCc1cccs1	-3	-6	x	0	2	0
O=C(C1CCN(CCCc2ccccc2)CC1)N(CCc1ccccc1)Cc1ccccc1	4	-1	36*	-52	22	27*
COC(=O)N(NC(=O)C(O)(CCC(C)C)CCC(C)C)c1ccccc1	4	19	26*	-40	-15	52*
O=C(NC(NC(=S)Nc1ccc(Cl)cc1Cl)C(Cl)(Cl)Cl)c1cccc([N+](=O)[O-])c1 (configuration not stated)	12	-10	-1	56*	56*	5
